pKi: −log10 of the molar value.
Target: T1, Calpain-2 catalytic subunit (Homo sapiens, UniProt P17655)
T1 sequence (P17655 whole entry): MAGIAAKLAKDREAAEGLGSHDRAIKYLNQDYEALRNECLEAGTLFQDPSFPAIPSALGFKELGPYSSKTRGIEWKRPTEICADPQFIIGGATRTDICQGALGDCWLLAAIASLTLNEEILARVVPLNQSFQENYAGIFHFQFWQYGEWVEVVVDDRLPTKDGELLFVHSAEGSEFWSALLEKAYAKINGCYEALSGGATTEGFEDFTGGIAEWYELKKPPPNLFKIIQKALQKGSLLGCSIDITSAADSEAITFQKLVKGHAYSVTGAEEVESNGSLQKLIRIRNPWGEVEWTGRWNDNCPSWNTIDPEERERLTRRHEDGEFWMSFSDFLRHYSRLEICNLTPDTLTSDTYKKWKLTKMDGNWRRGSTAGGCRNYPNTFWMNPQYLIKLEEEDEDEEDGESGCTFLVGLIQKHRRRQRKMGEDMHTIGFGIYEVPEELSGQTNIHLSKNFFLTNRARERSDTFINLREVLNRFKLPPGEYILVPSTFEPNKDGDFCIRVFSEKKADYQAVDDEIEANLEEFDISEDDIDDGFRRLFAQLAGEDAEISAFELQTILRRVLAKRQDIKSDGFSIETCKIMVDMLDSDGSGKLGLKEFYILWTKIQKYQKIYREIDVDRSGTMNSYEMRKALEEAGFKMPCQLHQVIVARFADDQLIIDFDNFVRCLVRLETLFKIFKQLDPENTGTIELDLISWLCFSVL
Experiment: Compound was evaluated for the inhibition of Cysteine protease Calpain 2
Method in brief: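 Calpain assay in 25 mM Tris, pH 8.0, with 10 mM CaCl₂ and 5% DMSO. Suc-Leu-AMC hydrolysis was read as initial velocity (t = 30-60 s) after a 30 s delay, at room temperature. Five or more inhibitor concentrations (not above 2 × K_obs) were used at two fixed substrate levels. Ki came from Dixon plots (1/v vs I) averaged over triplicates.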

| Compound | pKi |
| --- | --- |
| CC(C)CC(NC(=O)C(c1ccccc1)c1ccccc1)C(=O)NC(Cc1ccccc1)C(=O)C(=O)NCc1ccccn1 (stereo unspecified) [2-Diphenylacetylamino-4-methyl-pentanoic acid {1-benzyl-2-oxo-2-[(pyridin-2-ylmethyl)-carbamoyl]-ethyl}-amide] | 6.44 |
| CCC(NC(=O)C(CC(C)C)NC(=O)OCc1ccccc1)C(=O)C(=O)NCC(OC)OC (stereo unspecified) [{1-[1-(2,2-Dimethoxy-ethylaminooxalyl)-propylcarbamoyl]-3-methyl-butyl}-carbamic acid benzyl ester] | 7.00 |
| CCNC(=O)C(=O)C(CC)NC(=O)C(CC(C)C)NC(=O)C(c1ccccc1)c1ccccc1 (stereo unspecified) [3-(2-Diphenylacetylamino-4-methyl-pentanoylamino)-2-oxo-pentanoic acid ethylamide] | 5.92 |
| CCC(NC(=O)C(CC(C)C)NC(=O)OCc1ccccc1)C(=O)C(=O)NCC(O)c1cccc(Oc2ccccc2)c1 (stereo unspecified) [(1-{1-[2-Hydroxy-2-(3-phenoxy-phenyl)-ethylaminooxalyl]-propylcarbamoyl}-3-methyl-butyl)-carbamic acid benzyl ester] | 6.23 |
| CCC(NC(=O)C(CC(C)C)NC(=O)OCc1ccccc1)C(=O)C(=O)NCc1ccccc1 (stereo unspecified) [[1-(1-Benzylaminooxalyl-propylcarbamoyl)-3-methyl-butyl]-carbamic acid benzyl ester] | 6.46 |
| CC(C)CC(NC(=O)OCc1ccccc1)C(=O)NC(Cc1ccccc1)C(=O)C(=O)NCc1ccccn1 (stereo unspecified) [(1-{1-Benzyl-2-oxo-2-[(pyridin-2-ylmethyl)-carbamoyl]-ethylcarbamoyl}-3-methyl-butyl)-carbamic acid benzyl ester] | 6.57 |
| CCC(NC(=O)C(CC(C)C)NC(=O)OCc1ccccc1)C(=O)C(=O)NCCc1cccn1C (stereo unspecified) [(3-Methyl-1-{1-[2-(1-methyl-1H-pyrrol-2-yl)-ethylaminooxalyl]-propylcarbamoyl}-butyl)-carbamic acid benzyl ester] | 7.12 |
| CCC(NC(=O)C(CC(C)C)NC(=O)OCc1ccccc1)C(=O)C(=O)NCC(O)c1ccc(OCc2ccccc2)c(OCc2ccccc2)c1 (stereo unspecified) [(1-{1-[2-(3,4-Bis-benzyloxy-phenyl)-2-hydroxy-ethylaminooxalyl]-propylcarbamoyl}-3-methyl-butyl)-carbamic acid benzyl ester] | 7.00 |
| CCC(NC(=O)C(CC(C)C)NC(=O)C(c1ccccc1)c1ccccc1)C(=O)C(=O)NCc1ccccn1 (stereo unspecified) [3-(2-Diphenylacetylamino-4-methyl-pentanoylamino)-2-oxo-pentanoic acid (pyridin-2-ylmethyl)-amide] | 7.05 |
| CCNC(=O)C(=O)C(CC)NC(=O)C(CC(C)C)NC(=O)Cc1cccc2ccccc12 (stereo unspecified) [3-[4-Methyl-2-(2-naphthalen-1-yl-acetylamino)-pentanoylamino]-2-oxo-pentanoic acid ethylamide] | 6.60 |
| CCNC(=O)C(=O)C(CC)NC(=O)C(CC(C)C)NC(=O)c1cccnc1 (stereo unspecified) [N-[1-(1-Ethylaminooxalyl-propylcarbamoyl)-3-methyl-butyl]-nicotinamide] | 6.08 |
| CCC(NC(=O)C(CC(C)C)NC(=O)OCc1ccccc1)C(=O)C(=O)NCCc1ccccn1 (stereo unspecified) [{3-Methyl-1-[1-(2-pyridin-2-yl-ethylaminooxalyl)-propylcarbamoyl]-butyl}-carbamic acid benzyl ester] | 6.33 |
| CC(C)CC(NC(=O)C(c1ccccc1)c1ccccc1)C(=O)NC(Cc1ccccc1)C(=O)C(=O)NCCCN1CCOCC1 (stereo unspecified) [2-Diphenylacetylamino-4-methyl-pentanoic acid [1-benzyl-2-(3-morpholin-4-yl-propylcarbamoyl)-2-oxo-ethyl]-amide] | 7.13 |
| CCC(NC(=O)C(CC(C)C)NC(=O)OCc1ccccc1)C(=O)C(=O)NCC(O)c1cccc2ccccc12 (stereo unspecified) [{1-[1-(2-Hydroxy-2-naphthalen-1-yl-ethylaminooxalyl)-propylcarbamoyl]-3-methyl-butyl}-carbamic acid benzyl ester] | 6.77 |

Further lines, results first:

| pKi | Compound |
| --- | --- |
| 6.77 | CC(C)CC(NC(=O)OCc1ccccc1)C(=O)NC(Cc1ccccc1)C(=O)C(=O)NCC(O)c1ccc(Oc2ccccc2)cc1 (stereo unspecified) [(1-{1-Benzyl-2-[2-hydroxy-2-(4-phenoxy-phenyl)-ethylcarbamoyl]-2-oxo-ethylcarbamoyl}-3-methyl-butyl)-carbamic acid benzyl ester] |
| 6.80 | CC(C)CC(NC(=O)OCc1ccccc1)C(=O)NC(Cc1ccccc1)C(=O)C(=O)NCCNC(=O)CCCC[C@@H]1SC[C@@H]2NC(=O)N[C@@H]21 (stereo partly drawn) [[1-(1-Benzyl-2-oxo-2-{2-[5-((3aR,6S,6aS)-2-oxo-hexahydro-thieno[3,4-d]imidazol-6-yl)-pentanoylamino]-ethylcarbamoyl}-ethylcarbamoyl)-3-methyl-butyl]-carbamic acid benzyl ester] |
| 6.92 | CC(C)CC(NC(=O)OCc1ccccc1)C(=O)NC(Cc1ccccc1)C(=O)C(=O)NCC(O)c1cccc(Oc2ccc(Cl)c(Cl)c2)c1 (stereo unspecified) [[1-(1-Benzyl-2-{2-[3-(3,4-dichloro-phenoxy)-phenyl]-2-hydroxy-ethylcarbamoyl}-2-oxo-ethylcarbamoyl)-3-methyl-butyl]-carbamic acid benzyl ester] |
| 7.11 | CCC(NC(=O)C(CC(C)C)NC(=O)OCc1ccccc1)C(=O)C(=O)NCCO (stereo unspecified) [{1-[1-(2-Hydroxy-ethylaminooxalyl)-propylcarbamoyl]-3-methyl-butyl}-carbamic acid benzyl ester] |
| 6.92 | CCC(NC(=O)C(CC(C)C)NC(=O)OCc1ccccc1)C(=O)C(=O)NCC(O)c1ccc(OCc2ccccc2)cc1 (stereo unspecified) [(1-{1-[2-(4-Benzyloxy-phenyl)-2-hydroxy-ethylaminooxalyl]-propylcarbamoyl}-3-methyl-butyl)-carbamic acid benzyl ester] |
| 6.62 | CC(C)CC(NC(=O)OCc1ccccc1)C(=O)NC(Cc1ccccc1)C(=O)C(=O)NCC(O)c1ccc(OCc2ccccc2)cc1 (stereo unspecified) [(1-{1-Benzyl-2-[2-(4-benzyloxy-phenyl)-2-hydroxy-ethylcarbamoyl]-2-oxo-ethylcarbamoyl}-3-methyl-butyl)-carbamic acid benzyl ester] |
| 5.00 | CCNC(=O)C(=O)C(CC)NC(=O)C(CC(C)C)NC(=O)N1CCOCC1 (stereo unspecified) [Morpholine-4-carboxylic acid [1-(1-ethylaminooxalyl-propylcarbamoyl)-3-methyl-butyl]-amide] |
| 6.47 | CC(C)CC(NC(=O)OCc1ccccc1)C(=O)NC(Cc1ccccc1)C(=O)C(=O)NCC(O)c1cccc(Oc2ccccc2)c1 (stereo unspecified) [(1-{1-Benzyl-2-[2-hydroxy-2-(3-phenoxy-phenyl)-ethylcarbamoyl]-2-oxo-ethylcarbamoyl}-3-methyl-butyl)-carbamic acid benzyl ester] |
| 6.32 | CCNC(=O)C(=O)C(CC)NC(=O)C(CC(C)C)NC(=O)c1cnccn1 (stereo unspecified) [Pyrazine-2-carboxylic acid [1-(1-ethylaminooxalyl-propylcarbamoyl)-3-methyl-butyl]-amide] |
| 7.66 | CCC(NC(=O)C(CC(C)C)NC(=O)OCc1ccccc1)C(=O)C(=O)NCc1cc(OC)cc(OC)c1 (stereo unspecified) [{1-[1-(3,5-Dimethoxy-benzylaminooxalyl)-propylcarbamoyl]-3-methyl-butyl}-carbamic acid benzyl ester] |
| 6.52 | CCNC(=O)C(=O)C(CC)NC(=O)C(CC(C)C)NC(=O)c1ccc2ccccc2n1 (stereo unspecified) [Quinoline-2-carboxylic acid [1-(1-ethylaminooxalyl-propylcarbamoyl)-3-methyl-butyl]-amide] |
| 6.96 | CCC(NC(=O)C(CC(C)C)NC(=O)C(c1ccccc1)c1ccccc1)C(=O)C(=O)NCCCN1CCOCC1 (stereo unspecified) [3-(2-Diphenylacetylamino-4-methyl-pentanoylamino)-2-oxo-pentanoic acid (3-morpholin-4-yl-propyl)-amide] |
| 7.64 | CC(C)CC(NC(=O)OCc1ccccc1)C(=O)NC(Cc1ccccc1)C(=O)C(=O)NCc1ccc2ccccc2n1 (stereo unspecified) [(1-{1-Benzyl-2-oxo-2-[(quinolin-2-ylmethyl)-carbamoyl]-ethylcarbamoyl}-3-methyl-butyl)-carbamic acid benzyl ester] |
| 6.54 | CC(C)CC(NC(=O)OCc1ccccc1)C(=O)NC(Cc1ccccc1)C(=O)C(=O)NCC(O)c1cccc(C(F)(F)F)c1 (stereo unspecified) [(1-{1-Benzyl-2-[2-hydroxy-2-(3-trifluoromethyl-phenyl)-ethylcarbamoyl]-2-oxo-ethylcarbamoyl}-3-methyl-butyl)-carbamic acid benzyl ester] |
| 6.74 | CCC(NC(=O)C(CC(C)C)NC(=O)OCc1ccccc1)C(=O)C(=O)NCC(O)c1cccc(C(F)(F)F)c1 (stereo unspecified) [(1-{1-[2-Hydroxy-2-(3-trifluoromethyl-phenyl)-ethylaminooxalyl]-propylcarbamoyl}-3-methyl-butyl)-carbamic acid benzyl ester] |
| 6.70 | CCC(NC(=O)C(CC(C)C)NC(=O)OCc1ccccc1)C(=O)C(=O)NCC(O)c1c(F)c(F)c(F)c(F)c1F (stereo unspecified) [{1-[1-(2-Hydroxy-2-pentafluorophenyl-ethylaminooxalyl)-propylcarbamoyl]-3-methyl-butyl}-carbamic acid benzyl ester] |
| 6.96 | CCC(NC(=O)C(CC(C)C)NC(=O)OCc1ccccc1)C(=O)C(=O)NCc1ccncc1 (stereo unspecified) [{3-Methyl-1-[1-(pyridin-4-ylmethyl)-aminooxalyl]-propylcarbamoyl}-butyl)-carbamic acid benzyl ester] |

— BindingDB's records for doi:10.1021/jm950541c (Georgia Institute of Technology, 1996)
